L major viab – Leishmania major promastigote growth inhibition, primary screen; Leishmania major promastigotes, resazurin fluorescence viability; inhibition, % at 10 µM; 200,000 compounds, 9% hits; AID 1063, 2008; in the data active = inhibition above about 50%;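 note: promastigotes grown with compound for 44 hours at 28 °C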
Hep lipid drop – inhibitors of hepatocyte lipid droplet formation, primary screen, imaging, high-throughput imaging, BODIPY stain; inhibition, % at 6.5 µM; AML12 mouse hepatocytes, oleate lipid droplets; AID 1656, 2009; 240,000 compounds, 0.4% hits;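 active = lipid droplet intensity inhibited by at least 50%, with more than 500 cells counted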
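Material – mouse AML12 hepatocyte cell line, fixed after treatment · Compound dosing – one dose, 6.5 µM compound · Times – compound with oleate, overnight · Measured by – Image-based BODIPY and DAPI two-channel analysis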
DTT redox prof – compounds producing H2O2 with reducing agent – biochemical, NIH compound library profiling, artefact control for MLSCN library redox annotation, primary screen; DTT-dependent redox cycling H2O2, phenol red/HRP absorbance; 100% = 100 µM peroxide control, 0% = buffer; activation, % at 10 µM; 200,000 compounds, 0.03% hits; AID 878, 2007;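 active = activation of at least 50% relative to the plate's high and low controls in the primary single-dose screen; inactive = activation below 50%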;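 note: compound incubated with DTT at 0.8 mM final as the reducing agent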
T cruzi inh – inhibitors of intracellular T. cruzi growth, primary screen, luminescence, NIH3T3 host cells. inhibition, % (no concentration beside the values). T. cruzi beta-gal in NIH3T3, 90 h. 300,000 compounds, 1.4% hits;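 active = mean inhibition across valid replicates above about 55%, limit read from the data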;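 note: signal also drops with host cell toxicity which is not excluded here; higher percent means less beta-gal luminescence so fewer parasites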
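Assay system: NIH/3T3 host cells with β-galactosidase reporter T. cruzi; input: 5,000 host fibroblasts per well; compound: single 50 nL compound addition per well in DMSO; timing: ≥90 h infection period, 3 h prior cell attachment; measured by: GalScreen β-gal luminescence, detergent lysis, 60 min; evaluation: percent inhibition of parasite-derived β-gal signal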
MPTP block – mitochondrial permeability transition pore inhibitors, primary screen, biochemical, isolated mouse mitochondria, absorbance | Ca2+ swelling absorbance, 30 min | inhibition, % at 10 µM | 360,000 compounds, 1.4% hits | AID 602449, 2012;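 active = inhibition of 50% or more, scaled per plate between neutral and stimulator controls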
Lipid drop inh – hepatocyte lipid droplet accumulation inhibitors, confirmation, imaging, AML12 mouse hepatocytes, single concentration, high-content; inhibition, % at 5.2 µM; BODIPY lipid droplet imaging; droplets induced with 100 µM oleic acid; shares compounds with Hep lipid drop; 870 compounds, 65% hits; AID 463183, 2010;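 active = inhibition of lipid droplet metric at least 50%, with more than 300 cells in each of four replicates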
AML12 cytotox – AML12 hepatocyte cytotoxicity, counter-screen for hepatic lipid droplet formation project, imaging, DAPI nuclear morphology imaging; z-score at 5 µM; AID 463200, 2010; AML12 mouse hepatocytes; hits give high values; cells fed 100 µM oleate overnight; 870 compounds, 3% hits; shares compounds with Hep lipid drop; in the data active = z-score above about 6.3;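 note: compound exposure lasted overnight at 37 °C before fixation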
AML12 tox conf – AML12 hepatocyte cytotoxicity, confirmation, cytotoxicity control for hepatic lipid droplet formation project, cell-based, single concentration. AID 463219, 2010. AML12 mouse hepatocyte viability, ATP luminescence; cells loaded with 100 µM oleic acid. 530 tested, under 10 active. cytotoxicity, % at 50 µM. shares compounds with Hep lipid drop;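 active = cytotoxicity above 50% in each of four replicates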;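 note: compound exposure lasted overnight at 37 °C before the ATP read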
Hits are given with their value; . = inactive; / = no result given. The full list was thinned out, with hits kept by preference.

SMILES	L major viab	Hep lipid drop	DTT redox prof	T cruzi inh	MPTP block	Lipid drop inh	AML12 cytotox	AML12 tox conf
CCc1c(C#N)c(SCCC(=O)Nc2ccc(OC)cc2)nc2c1C(=O)CC(C)(C)C2	.	54	.	.	.	89	.	.
COc1cc(/C=C\C(=O)OCn2nnc3ccccc3c2=O)cc(OC)c1OC	.	57	.	.	.	.	.	/
Cc1ccc(OCC(=O)NCc2ccc3c(c2)OCO3)c([N+](=O)[O-])n1	.	58	.	.	.	.	.	/
O=c1[nH]c(=S)[nH]c2c1C(c1ccc(Cl)cc1)OC(C1CCCCC1)C2 (stereo unspecified)	/	/	/	/	.	/	/	/
OCC[C@@H]1C[C@H](O)[C@@H](O)[C@]2(OCCc3cc(C(F)(F)F)ccc32)O1	/	/	/	/	.	/	/	/
Cc1ccc(-c2cc(C(=O)NC3=NCCS3)c3cc(Br)ccc3n2)o1	.	107	.	.	/	.	.	/
CCCCCc1cccnc1	/	.	/	.	.	/	/	/
O=C(Nc1ccc(Oc2ccc(C(=O)O)c(C(=O)O)c2)cc1)c1cccs1	.	.	.	.	.	/	/	/
COCCNC(=O)Cn1nc(-c2ccc(C)cc2)c2ccccc2c1=O	/	.	/	.	.	/	/	/
Cc1[nH]c2ccccc2c1/C=N/Nc1ccccc1[N+](=O)[O-]	.	85	.	62	.	114	.	/
COc1ccc(CC(=O)Nc2oc(-c3ccccc3)c(-c3ccccc3)c2C#N)cc1OC	.	97	.	.	.	110	.	.
CC(C)Oc1ccccc1/C=N/Nc1ccccc1[N+](=O)[O-]	.	95	.	.	.	115	.	/
CC/C(=N/Nc1ccccc1Cl)c1cnnc(-c2ccccc2)n1	.	56	.	.	.	75	.	.
CCOc1cc(C=O)cc(Br)c1OCC(=O)NCCc1ccccc1	.	.	.	.	.	/	/	/
CCCCN(C(C)=O)c1c(CC)nc2ccc(C(=O)Nc3cccc(OCC(=O)N(C)C)c3)cn12	/	/	/	/	.	/	/	/
COC(=O)c1ccc(C2=NOC(C)(c3sc(-c4ccc(Cl)cc4)nc3C)C2)cc1 (stereo unspecified)	/	56	/	.	.	58	.	.
Cc1ccc(NC(=O)CN(C)CC(=O)Nc2ccc(N3CCOCC3)cc2)c(C)c1	.	53	.	.	.	84	.	/
O=C(Nc1ccccc1)c1ccc(NCC2CCCO2)c(S(=O)(=O)N2CCOCC2)c1 (stereo unspecified)	.	51	.	.	.	.	.	/
CC(Sc1nnc(C2CC2)n1C1CC1)C(=O)c1ccc(F)cc1 (stereo unspecified)	/	/	/	/	.	/	/	/
CCOC(=O)c1sc(NNC(=O)c2ccc(C)cc2)nc1C	/	.	/	.	.	/	/	/
Cc1ccc(S(=O)(=O)NCc2ccc(C(=O)NC3CC3)cc2)cc1	.	60	.	.	.	.	.	.
Cc1cccc(NC(=O)c2ccc(NCCc3ccccc3)c([N+](=O)[O-])c2)c1	.	.	.	.	.	/	/	/
Cc1ccc(/C=C2\CCCC3=C2NC(=S)NC3c2ccc(C)cc2)cc1 (stereo unspecified)	.	.	.	.	.	/	/	/
CC1(C)C2CCC(CN)C1C2 (stereo unspecified)	/	/	/	/	.	/	/	/
Cc1ccc(-n2cccc2/C=C2/NC(=O)N(CC(=O)Nc3cccc(C)c3)C2=O)cc1	.	90	.	.	.	110	.	.
SMILES	L major viab	Hep lipid drop	DTT redox prof	T cruzi inh	MPTP block	Lipid drop inh	AML12 cytotox	AML12 tox conf
CCOc1ccc(CCNC(=O)CS(=O)Cc2nc(-c3ccc(OC)c(OC)c3)oc2C)cc1OCC (stereo unspecified)	/	58	/	.	.	74	.	.
COc1ccccc1Nc1ccc(NC(=O)c2cccc([N+](=O)[O-])c2C)cc1	/	97	/	.	.	99	.	.
CCc1nc2ccccc2c(C(=O)OCC(=O)NCc2ccc3c(c2)OCO3)c1C	.	79	.	.	.	92	.	.
CC(=O)c1ccc(N2CCCC2)c(F)c1	.	53	.	.	/	.	.	/
CCOc1ccc(C2=Nc3ccc(Br)cc3C(c3ccc(N4CCOCC4)cc3)=NN2)cc1	.	62	.	.	.	.	.	/
CCN(CC(=O)Nc1c(F)cccc1F)C(=O)CCCc1c[nH]c2ccccc12	/	82	/	.	.	105	.	.
CCOC(=O)c1cc(NC(=O)N(C)C2CCCCC2)c(C)nc1C	/	54	/	.	.	81	.	.
Cc1cccc(C)c1OC(=O)CCN1C(=O)C2C3C=CC(C4CC34)C2C1=O (stereo unspecified)	.	.	.	.	.	/	/	/
COc1cccc(-c2noc(CCCC(=O)Nc3ccc(C(N)=O)cc3)n2)c1	.	.	.	.	.	/	/	/
CC(C)CC1NC(=O)N(CC(=O)Nc2ccc(-c3ccccc3)cc2)C1=O (stereo unspecified)	/	/	/	/	.	/	/	/
COc1cnn(-c2ccc(F)cc2)c(=O)c1Br	.	.	.	.	.	/	/	/
CCN(CC)S(=O)(=O)c1ccc2c(c1)oc(=O)n2CC(=O)NC1CCCCC1	/	.	/	.	.	/	/	/
COc1ccc2[nH]c(C)c(C(=O)CN3CCN(C(=O)c4ccco4)CC3)c2c1	.	/	.	.	.	/	/	/
O=C(NCc1ccc2c(c1)OCO2)c1cc(-c2ccccc2)c(N2CCOCC2)s1	/	73	/	.	.	109	.	.
c1cc2c3c(cccc3c1)NC1(CCC3(CC1)Nc1cccc4cccc(c14)N3)N2	/	51	/	59	.	.	.	/
COCCNC(=S)N(CCc1c(C)[nH]c2ccc(OC)cc12)Cc1cccnc1	/	/	/	.	.	/	/	/
NC1=NC[C@H](Cc2ccc(O)cc2)N1CCc1cc(C(F)(F)F)cc(C(F)(F)F)c1	/	.	/	.	.	/	/	/
CCCCOc1ccccc1C(=O)N(Cc1ccco1)C1CCS(=O)(=O)C1 (stereo unspecified)	/	51	/	.	.	.	.	.
COc1ccc(C(C#N)N2CCOCC2)cc1 (stereo unspecified)	.	53	.	.	.	.	.	/
CCc1ccc(CN(C)C(=O)c2cc(COc3ccc(OC)cc3Cl)on2)nc1	/	.	/	.	.	/	/	/
O=C(Nc1cccc(Cn2cccn2)c1)c1cc2c(s1)CCCC2	.	55	.	.	.	.	.	.
Cc1ccc(NC(=O)CSc2nnc(C)c(=O)n2N)cc1Cl	/	63	/	.	.	97	.	.
CN(C)CCN(C(=O)CCc1ccccc1)c1nc2c(F)cc(F)cc2s1	.	.	.	.	.	/	/	/
CCOC(=O)c1nnn(-c2nc(N(C)C)nc(N(C)C)n2)c1C	.	.	.	.	.	/	/	/

High-throughput results from PubChem BioAssay.
